# In the library only some 9.6% were active in any assay of this set; here they are far more common.
# TNAP act hi DEA: TNAP activators at high phosphate acceptor level, primary screen, biochemical, luminescence, uHTS. Alkaline phosphatase, tissue-nonspecific isozyme (Homo sapiens), P05186. activation factor at 20 µM. 200,000 tested, under 10 active. purified TNAP, CDP-star luminescence, 1 M DEA, 30 min; hits give high values; 0 = EDTA background, 1 = DMSO-only activity;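 active = activation factor at least 2 at 20 µM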
# Target sequence (P05186 whole entry, looked up): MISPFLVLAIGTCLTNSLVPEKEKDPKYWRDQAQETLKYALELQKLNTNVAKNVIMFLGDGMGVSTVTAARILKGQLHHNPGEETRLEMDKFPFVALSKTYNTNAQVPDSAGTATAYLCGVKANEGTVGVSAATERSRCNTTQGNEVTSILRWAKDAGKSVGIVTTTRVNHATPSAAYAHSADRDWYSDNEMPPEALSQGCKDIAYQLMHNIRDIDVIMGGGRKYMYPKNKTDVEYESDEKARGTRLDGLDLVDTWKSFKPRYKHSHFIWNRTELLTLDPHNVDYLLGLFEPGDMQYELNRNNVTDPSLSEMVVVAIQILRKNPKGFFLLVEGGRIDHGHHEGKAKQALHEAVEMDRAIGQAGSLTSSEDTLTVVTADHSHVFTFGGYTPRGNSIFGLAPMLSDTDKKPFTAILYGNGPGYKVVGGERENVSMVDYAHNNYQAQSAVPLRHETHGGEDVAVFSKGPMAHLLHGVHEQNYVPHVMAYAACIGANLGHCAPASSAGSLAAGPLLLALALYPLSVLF
#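 Control set: EDTA negative control, DMSO positive control / Assay system: human TNAP / Quantity: TNAP 1/800 final / Evaluation: TNAP activation factor scaled between EDTA and DMSO control wells / Measured by: luminescent substrate turnover signal / Compound dosing: one dose, 20 µM / Times: 30 min enzyme reaction at room temperature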
# HCT116 PTEN-null: growth suppression of PTEN-null HCT116, primary screen, cell-based, CellTiter-Glo; HCT116 PTEN-null viability, 60 h; hits give low values; AID 827, 2007; 140,000 tested, 1.2% active; viability, % at 10 µM;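 active = viability at or below a set limit, 4 SD under the median of all tested compounds, cut at about 3.7% in these data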;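 note: PTEN knockout HCT116 line with beta catenin targeted HCT116 as companion control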
# TNAP inh hiacc: human TNAP enzyme inhibitors, primary screen, biochemical, luminescent, high phosphate acceptor level, uHTS; 200,000 tested, 0.03% active; Alkaline phosphatase, tissue-nonspecific isozyme (Homo sapiens), P05186; purified TNAP, CDP-star luminescence, 1 M DEA; inhibition, % at 20 µM;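 active = over 50% inhibition of tissue-nonspecific alkaline phosphatase at 20 µM in the single-dose screen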
# TNAP inh noacc: human TNAP enzyme inhibitors, primary screen, biochemical, luminescent, no phosphate acceptor, uHTS | inhibition, % at 20 µM | Alkaline phosphatase, tissue-nonspecific isozyme (Homo sapiens), P05186 | purified TNAP, CDP-star luminescence, 30 min | 200,000 tested, 0.26% active;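 active = tissue-nonspecific alkaline phosphatase inhibition above about 50% at 20 µM in the single-dose screen, limit read from the data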
# Lmaj promast: Leishmania major promastigote growth inhibition, primary screen | 200,000 tested, 9% active | inhibition, % at 10 µM | Leishmania major promastigotes, resazurin fluorescence viability; in the data active = inhibition above about 50%;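 note: promastigotes grown with compound for 44 hours at 28 °C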
# bCat KO growth: primary screen for growth suppressors in beta-catenin knockout HCT116 cells (colon tumor, human) | HCT116 beta-catenin knockout viability, CellTiter-Glo, 60 h; hits give low values | viability, % at 10 µM | 140,000 tested, 1.5% active | AID 818, 2007;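 active = viability at or under a set limit, the compound median less 4 SD, cut at about 6% in these data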
# Numbers stand for hits; - = inactive; . = no result shown.
SMILES,TNAP act hi DEA,HCT116 PTEN-null,TNAP inh hiacc,TNAP inh noacc,Lmaj promast,bCat KO growth
COc1ccc2cc(C(=O)C3CCCN(C4CCOCC4)C3)ccc2c1 (stereo not drawn),-,.,-,-,99.2,.
O=C(CN1CC=C(c2ccccc2)CC1)Nc1c(Cl)cccc1Cl,-,-,-,-,-,-
COc1ccc(C=C2C(=O)N(C)C(=O)N(C)C2=O)cc1CSc1ccccn1,-,-,-,-,-,-
CC(C)CCn1c(N)c(C(=O)OCC2CCCO2)c2nc3ccccc3nc21 (stereo not drawn),-,-,-,-,53.5,-
c1ccc2c(CN3CCN(C4CCCCC4)CC3)c[nH]c2c1,-,-,-,-,75.4,-
CCN1CCC2(CC1)NC(=O)c1ccccc1O2,-,.,-,-,-,.
CCC(C)C1N=C(c2ccccc2)c2cc(Cl)ccc2N(CC(=O)NCc2ccco2)C1=O (stereo not drawn),-,-,-,-,-,-
COP(=O)(OC)C1(Nc2ccc(C)cc2)CCCCC1,-,-,-,-,-,-
CC(=O)O[C@@H]1[C@H]2CC[C@@H]3[C@]1(C[C@@H](OC(C)=O)[C@@]1(O)C([C@@H]4O[C@@H]4C1(C)C)[C@]3(C)O)C[C@@]2(C)O (stereo partly drawn),-,-,-,-,-,-
COc1ccc(N2C(=O)CC(N3CCC(n4c(=O)[nH]c5ccccc54)CC3)C2=O)cc1 (stereo not drawn),-,-,-,-,-,-
CN(Cc1c[nH]c2ccccc12)C1CCCCC1,-,-,-,-,70.3,-
CCCCn1c(N)c(C(=O)OCC2CCCO2)c2nc3ccccc3nc21 (stereo not drawn),-,-,-,-,99.8,-
OC(COCc1ccc(Cl)cc1)CN1CC=C(c2ccccc2)CC1 (stereo not drawn),-,-,-,-,88.0,-
ON1C2CCCCC2N(O)C1c1ccccc1 (stereo not drawn),-,-,-,-,-,-
c1ccc2c(CNC3CCCCC3)c[nH]c2c1,-,-,-,-,-,-
O=[N+]([O-])/C=C1/NCCN1Cc1ccc(Cl)nc1,-,.,-,-,-,.
CCCc1nc2ccc(Br)cc2c(=O)n1-c1ccc([N+](=O)[O-])c(C(F)(F)F)c1,-,-,-,-,-,-
c1ccc2c(CN3CCCCCCC3)c[nH]c2c1,-,-,-,-,98.2,-
COc1ccc(-c2cc(=NCCC(=O)O)c3cc(C)ccc3o2)cc1,-,.,-,-,61.5,.
COc1c(C)cc(C(=O)C2CCCN(C3CCOCC3)C2)cc1C (stereo not drawn),-,.,-,-,97.3,.
O=c1[nH]c2ccccc2n1CCCN1CCC(n2c(=O)[nH]c3cc(Cl)ccc32)CC1,-,-,-,69.7,-,-
CN1C(=O)C(=Cc2c(OCc3cnc(Cl)s3)ccc3ccccc23)C(=O)N(C)C1=O,-,.,-,-,89.2,.
CC(C)(C)C(O)C(Oc1ccc(Cl)cc1)n1cncn1 (stereo not drawn),-,-,-,-,82.1,-
Cc1cc(=O)[nH]c(CCl)n1,-,.,-,-,-,.
Cc1ccccc1OCCN=Cc1c(O)n(C)c(=O)n(C)c1=O,-,-,-,-,-,-
SMILES,TNAP act hi DEA,HCT116 PTEN-null,TNAP inh hiacc,TNAP inh noacc,Lmaj promast,bCat KO growth
O=C(c1ccc(Cl)cc1)C1CCCN(C2CCSCC2)C1 (stereo not drawn),-,.,-,-,91.2,.
O=C(O)CSC(=S)N1CC2CC(C1)c1cccc(=O)n1C2 (stereo not drawn),-,.,-,-,-,.
CCN(CC)Cc1c[nH]c2ccccc12,-,-,-,-,-,-
CC(C)(C)NC(=O)C1CC2CCCCC2CN1 (stereo not drawn),-,.,-,-,-,.
O=c1[nH]c(=S)n(CCC2=CCCCC2)c(O)c1C=NC1CCN(Cc2ccccc2)CC1,-,-,-,-,-,-
O=c1[nH]c(=O)n(C2CCCCCC2)c(O)c1C=NC1CCN(Cc2ccccc2)CC1,-,-,-,-,89.1,-
CN(C)C(=O)Oc1ccc(OCc2n(C)c3ccccc3[n+]2C)cc1,-,-,-,-,-,-
COc1ccccc1-n1c(Cc2ccccc2)nc2ccccc2c1=O,-,.,-,-,-,.
O=C(O)C1C2c3ccccc3C(c3ccccc32)C1C(=O)Nc1ccccc1 (stereo not drawn),-,.,-,-,73.2,.
CC(=O)OC1(Cc2ccccc2)CN2CCC1c1ccccc12 (stereo not drawn),-,-,-,-,62.7,-
Cc1oc(-c2ccccc2)nc1CN1C(=O)C(C)N=C(c2ccccc2F)c2cc(Cl)ccc21 (stereo not drawn),-,-,-,-,93.7,-
CCCCn1c(NC(=O)c2ccco2)c(C(=O)OCC)c2nc3ccccc3nc21,-,-,-,-,75.8,-
CCOC(=O)c1c(C)n(C(C)C)c2ccc(OC(=O)c3ccc(N4C(=O)CCC4=O)cc3)cc12,-,-,-,-,-,-
COc1cc(/C=C(/C)[N+](=O)[O-])ccc1OCc1ccccc1Cl,-,1.2,-,-,100.2,1.6
CC(=O)NC(Cc1ccc(N(CCCl)CCCl)cc1)C(=O)NCC(=O)NCC(=O)O (stereo not drawn),-,.,-,-,-,.
CSc1ncc(Cl)c(C(=O)O)n1,-,-,-,-,-,-
COc1ccc(-n2c(O)c(C(C)=NCCCn3ccnc3)c(=O)[nH]c2=O)cc1,-,-,-,-,-,-
O[C@@H]1CCCC[C@H]1N1CCC(c2ccccc2)CC1,-,-,-,-,64.7,-
CC(C)N1CCN(c2ccc(O)cc2)CC1,-,-,-,-,55.8,-
Cc1nccn1Cc1ccc(Cl)nc1,-,.,-,-,-,.
CC(=O)OC1(c2ccc(C)cc2)CN2CCC1c1ccccc12 (stereo not drawn),-,-,-,-,-,-
NP(=O)(OCC(F)(F)F)Oc1ccc(Cl)cc1 (stereo not drawn),-,-,-,-,-,-
CCN1/C(=C\C=C\C2=[N+](CC)c3ccccc3C2(C)C)C(C)(C)c2ccccc21,-,1.1,-,-,99.0,1.1
COc1ccc(OCC(=O)N2CCN(C(C)C)CC2)cc1,-,-,-,-,-,-
CN(C)c1ccc(CN2CC=C(c3ccc(F)cc3)CC2)cc1,-,-,-,-,96.2,-
COc1ccc(C(=O)C2CCCN(C3CSCCSC3)C2)cc1OC (stereo not drawn),-,.,-,-,-,.
CCN1CCN(C(=O)COc2ccc(S(=O)(=O)N(C)Cc3ccccc3)cc2)CC1,-,-,-,-,99.3,-

# Screening data from PubChem BioAssay.
